Experiment [1] relates to Staphylococcus aureus. In words: Antibacterial activity against Staphylococcus aureus ATCC 29213. It counts as functional. The procedure, abridged: (§1)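 Broth tube dilution MIC. Bacteria subcultured from stock onto agar and grown overnight at 37 ± 2 °C in ambient air. Overnight cultures went into broth adjusted to about 5 × 10⁸ CFU/mL. Inhibitor started at 50 µg/mL with doubling dilutions over 10 tubes in duplicate. Each tube received 0.01 mL of challenge broth.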

The subject of experiment [2] is Staphylococcus aureus. As to the kind of experiment: Antibacterial activity against methicillin-resistant Staphylococcus aureus ATCC 33591. The class given is functional. The procedure, abridged:
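Broth tube dilution MIC, performed by a contract lab. Bacteria were subcultured from stock onto agar and grown overnight at 37 ± 2 °C in ambient air. Overnight cultures went into broth adjusted to about 5 × 10⁸ CFU/mL. Inhibitor started at 50 µg/mL in doubling dilutions, 10 tubes in duplicate. Each tube received 0.01 mL of challenge broth.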

Experiment [3] in a line: Inhibition of Bacillus subtilis NAD synthetase by fluorescence based assay. The procedure, abridged:
(§2)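 B. subtilis NAD synthetase, overexpressed and purified, 2.0 µg/mL. Coupled to yeast ADH (40 µg/mL) with 1% EtOH at pH 8.5: 58.5 mM HEPPS, 18.5 mM NH4Cl, 19.5 mM KCl, 9.75 mM MgCl2, 0.1 mM NaAD, 2.5% DMSO. No BOG; 0–0.01% Triton X-100. Started with 0.2 mM ATP. NADH read by fluorescence. Triplicate points; IC50 averaged over two experiments.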

Experiment [4] relates to Bacillus subtilis. In words: Antibacterial activity against Bacillus subtilis ATCC 14289. The class given is functional. The procedure, abridged: as §1
A short description of experiment [5]: Inhibition of yeast alcohol dehydrogenase by fluorescence based assay. Also noted: species or system Saccharomyces cerevisiae. The procedure, abridged:
(§3)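 Yeast ADH 2.5 µg/mL in 60 mM HEPPS pH 8.5 with 0.5 mM NH4Cl, 20 mM KCl, 10 mM MgCl2, 60 mM ethanol, 2.5% DMSO and 0–0.01% Triton X-100. Started with 0.75 mM β-NAD and stopped with 1.2 M guanidine·HCl after 2 min. NADH fluorescence read at 355 nm excitation / 460 nm emission, pre-NAD blank subtracted. Triplicate points; IC50 averaged over two experiments.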

Experiment [6] in a line: (§4) Inhibition of yeast alcohol dehydrogenase in presence of 0.01% Triton X-100 by fluorescence based assay. Also noted: species or system Saccharomyces cerevisiae. The procedure, abridged:
as §3

Experiment [7] in a line: (§5) Inhibition of yeast alcohol dehydrogenase in presence of 0.001% Triton X-100 by fluorescence based assay. Also noted: species or system Saccharomyces cerevisiae. The procedure, abridged:
as §3

A short description of experiment [8]: (§6) Inhibition of Bacillus subtilis NAD synthetase in presence of 0.001% Triton X-100 by fluorescence based assay. The procedure, abridged: as §2
The nature of experiment [9]: (§7) Inhibition of Bacillus subtilis NAD synthetase in presence of 0.01% Triton X-100 by fluorescence based assay. The procedure, abridged: as §2
For experiment [10], the system named is Pseudomonas aeruginosa. As to the kind of experiment: Antibacterial activity against Pseudomonas aeruginosa ATCC 27853. It counts as functional. The procedure, abridged: as §1
Experiment [11] relates to Saccharomyces cerevisiae. The experiment is described as §4. The procedure, abridged: as §3
The test system of experiment [12] is Saccharomyces cerevisiae. Described as §5. The procedure, abridged:
as §3

Experiment [13] deals with Bacillus subtilis. Described as §6. The procedure, abridged: as §2
For experiment [14], the system named is Bacillus subtilis. The experiment is described as §7. The procedure, abridged: as §2

Values after ≈ are worked out from the molar mass of the structure shown. Active and inactive are the calls of the source. The calls are words filed in the database; no cut-off is given here.

In general, MIC refers to the lowest concentration that inhibits growth of the organism. For the molecule `COc1cccc(OC)c1C(=O)N[C@@H]1C(=O)N2[C@@H]1SC(C)(C)[C@@H]2C(=O)O` [METHICILLIN], the MIC in experiment [1] was 1 µM (≈ 0.38 µg/mL); in [2], 32 µM (≈ 12.2 µg/mL).
One may read the IC50 as the concentration that inhibits the measured activity by half. As for `C[N+](C)(C)[C@@H](Cc1ccccc1)C(=O)NCCCCCCCCOc1ccc(OCc2ccccc2)cc1`, the half-maximal inhibitory concentration (IC50) in [3] was 40 µM; in [5], greater than 1500 µM; in experiment [6], greater than 1500 µM; in experiment [7], greater than 1500 µM; in [8], 27.8 µM; in experiment [9] it was 104 µM. The MIC in experiment [4] was 0.39 µM; in experiment [1], 0.78 µM; in [2], 0.78 µM; in experiment [10], greater than 50 µM.
For the molecule `N=C(N)N[C@H](COCCCCCCCCOc1ccc(OCc2ccccc2)cc1)Cc1ccccc1`, in [3], the IC50 stood at 11 µM. The MIC turned out to be 3.13 µM (≈ 1.58 µg/mL) in [4] and 0.78 µM (≈ 0.393 µg/mL) in [2].
For the molecule `C[N+](C)(C)c1ccc(CC(=O)OCCCCCCCCOc2ccc(OCc3ccccc3)cc2)cc1`, the IC50 in [3] came out at 41 µM. For the same molecule, the MIC in experiment [4] was 2 µM; in experiment [1], 9.4 µM; in experiment [2], 6.2 µM; in experiment [10], greater than 50 µM.
In [4], `CO[C@H]1/C=C/O[C@@]2(C)Oc3c(C)c(O)c4c(O)c(c(/C=N/N5CCN(C)CC5)c(O)c4c3C2=O)NC(=O)/C(C)=C\C=C\[C@H](C)[C@H](O)[C@@H](C)[C@@H](O)[C@@H](C)[C@H](OC(C)=O)[C@@H]1C` [RIFAMPIN] showed an MIC of 1.5 µM (≈ 1.23 µg/mL).
In turn, `C[N+](C)(C)[C@H](COCCCCCCCCOc1ccc(OCc2ccccc2)cc1)c1ccccc1` showed an IC50 in [3] of 38 µM. In addition, the MIC in [4] was 0.78 µM; in [2], 3.13 µM.
As to `C[C@H]1c2cccc(O)c2C(=O)C2=C(O)[C@]3(O)C(=O)C(C(N)=O)=C(O)[C@@H](N(C)C)[C@@H]3[C@@H](O)[C@@H]21` [DOXYCYCLINE], the figures for the MIC in [4], in [1] and in experiment [2] were 1.56 µM (≈ 0.693 µg/mL), 1.56 µM (≈ 0.693 µg/mL) and greater than 30 µM, respectively.
In [3], `C[N+](C)(C)[C@H](C(=O)NCCCCCCCCOc1ccc(OCc2ccccc2)cc1)c1ccccc1` registered an IC50 of 45 µM. Moreover, the MIC in [4] and in [2] was 1.56 µM each time.
Consider `C[N+](C)(C)[C@@H](Cc1ccccc1)C(=O)OCCCCCCCCOc1ccc(OCc2ccccc2)cc1`, for which the IC50 came to 22 µM in experiment [3]; 27 µM in experiment [5]; 266 µM in experiment [6]; 69 µM in experiment [7]; 16.5 µM in [8]; 37 µM in experiment [9]. In addition, the MIC in experiment [4] is 0.78 µM; in experiment [1], 0.78 µM; in experiment [2], 0.78 µM; in experiment [10], greater than 50 µM.
Consider `O=C(O)c1cn(C2CC2)c2cc(N3CCNCC3)c(F)cc2c1=O` [CIPROFLOXACIN], for which the MIC in experiment [4] and in [2] was 0.5 µM (≈ 0.166 µg/mL) in each case.
In turn, `N=C(N)N[C@@H](Cc1ccccc1)C(=O)NCCCCCCCCOc1ccc(OCc2ccccc2)cc1` returned an IC50 in experiment [3] of 12 µM. Further, the figures for the MIC in [4] and in experiment [2] were 3.13 µM (≈ 1.62 µg/mL) and 1.56 µM (≈ 0.806 µg/mL), respectively.
As for `CC1(C)S[C@@H]2[C@H](NC(=O)[C@H](N)c3ccccc3)C(=O)N2[C@H]1C(=O)O` [AMPICILLIN], the MIC is 0.2 µM (≈ 0.0699 µg/mL) in experiment [4] and greater than 50 µM in [2].
`C[N+](C)(C)[C@H](COCCCCCCCCOc1ccc(OCc2ccccc2)cc1)Cc1ccccc1` returned an IC50 in [3] of 21 µM. The MIC in experiment [4] is 0.39 µM; in experiment [1], 0.78 µM; in experiment [2] it was 1.56 µM; in experiment [10], greater than 50 µM.
With `N=C(N)N[C@H](COCCCCCCCCOc1ccc(OCc2ccccc2)cc1)c1ccccc1`, in [3], half-maximal inhibition (IC50) was put at 11 µM. Also, the values for the MIC in [4] and in experiment [2] were 3.13 µM (≈ 1.53 µg/mL) and 0.78 µM (≈ 0.382 µg/mL), respectively.
The matching figures for `C[N+](C)(C)[C@@H](Cc1ccc(O)cc1)C(=O)OCCCCCCCCOc1ccc(OCc2ccccc2)cc1`: 53 µM, 1.56 µM and 3.13 µM.
For the molecule `Clc1ccccc1C(c1ccccc1)(c1ccccc1)n1ccnc1` [CLOTRIMAZOLE], the IC50 in experiment [3] is greater than 1500 µM; in experiment [5] it was 96.5 µM. In addition, the result in [11], in experiment [12], in [13] and in experiment [14] was inactive.
`C[N+](C)(C)[C@@H](Cc1c[nH]c2ccccc12)C(=O)OCCCCCCCCOc1ccc(OCc2ccccc2)cc1` displayed an IC50 in experiment [3] of 19 µM.
In turn, `N=C(N)N[C@H](C(=O)NCCCCCCCCOc1ccc(OCc2ccccc2)cc1)c1ccccc1` gave an IC50 in experiment [3] of 19 µM. Moreover, the MIC in [4] and in [2] was 1.56 µM (≈ 0.784 µg/mL) throughout.

The values are drawn from ChEMBL document CHEMBL1143671, “Antibacterial nicotinamide adenine dinucleotide synthetase inhibitors: amide- and ether-linked tethered dimers with alpha-amino acid end groups” (J Med Chem, 2007).
